Sampled rows, rich in hits. Any-hit rate of the full collection: about 1%.
PKA-R1A act: activators of PKA-R1A holoenzyme, primary screen, biochemical, fluorescence polarization, Cy5-IP20, bovine R1A, mouse PKAc | cAMP-dependent protein kinase type I-alpha regulatory subunit (Bos taurus) + … | AID 504707, 2011 | PKA-R1A dissociation; scaled: DMSO 0%, 113 µM cGMP 100% | activation, % at 11.4 µM | 340,000 compounds, 0.083% hits;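 active = percent activation above the mean of all tested compounds plus 3 SD, cut at about 19% in these data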;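 note: higher means more PKAc released from R1A so a rise in polarization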
DDE Tn7 FP inh: inhibitors of Tn7 peptide binding to fibrin DD(E), primary screen, biochemical, fluorescence polarization, human fibrin, Tn7 probe | Fibrinogen beta chain (Homo sapiens), P02675 | FP displacement of FITC-Tn7 peptide from fibrin DD(E); 0% = median of compound wells per plate | inhibition, % at 8.3 µM | 370,000 compounds, 0.13% hits | AID 720508, 2013;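 active = inhibition above the mean of compounds falling within the control limits plus 3 SD of them, cut at about 14% in these data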;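 note: 0% = plate median of compound wells and 100% = 10 µM Aha-Tn7 peptide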
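Measure: % inhibition scaled between sample-field median and high-control FP; Test system: human fibrin DD(E); Quantity: 2 µM final DD(E) protein; Doses: one dose, 8.3 µM nominal; Schedule: compound with protein 10 min, then 3 h after probe, room temperature; Detection: fluorescence polarization; Medium: Tris buffer with calcium and detergent, pH 7.8.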
Tn6 DDE FP: inhibitors of Tn6 peptide binding to fibrin DD(E), primary screen, biochemical, fluorescence polarization, human fibrin, Tn6 probe. Fibrinogen beta chain (Homo sapiens), P02675. Fibrin DD(E) TRITC-Tn6 fluorescence polarization displacement. inhibition, % at 8.3 µM. 370,000 compounds, 0.21% hits. AID 720509, 2013;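 active = inhibition above a per-campaign cutoff: mean of compounds within control limits plus 3 SD, cut at about 15% in these data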;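 note: 0% = median of all compound wells on the plate and 100% = blocking peptide control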
PKA-R2B activ: activators of PKA-R2B holoenzyme, primary screen, biochemical, fluorescence polarization, Cy5-IP20, human; 340,000 compounds, 0.079% hits; PKA-R2B holoenzyme dissociation; R2B truncated from residue 108, S112A mutant; 0% DMSO only, 100% 113 µM cGMP; AID 504700, 2011; cAMP-dependent protein kinase catalytic subunit beta (Homo sapiens) + cAMP-dependent …; activation, % at 11.4 µM;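 active = activation above a cutoff set at the mean over all compounds plus 3 SD, cut at about 18% in these data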;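 note: higher means more holoenzyme dissociation and a rise in polarization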
Neddylation inh: inhibitors of cullin neddylation, primary screen, biochemical, TR-FRET, uHTS, NAE and Ubc12; inhibition, % at 25 µM; 360,000 compounds, 0.58% hits; AID 651699, 2012; in the data active = inhibition above about 36%
Target sequence (P61081 whole entry, looked up): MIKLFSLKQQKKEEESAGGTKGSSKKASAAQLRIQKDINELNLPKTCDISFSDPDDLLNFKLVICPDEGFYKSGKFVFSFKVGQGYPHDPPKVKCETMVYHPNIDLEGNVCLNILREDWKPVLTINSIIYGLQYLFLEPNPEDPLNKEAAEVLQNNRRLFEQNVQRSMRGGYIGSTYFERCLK
Target sequence (Q13564 whole entry, looked up): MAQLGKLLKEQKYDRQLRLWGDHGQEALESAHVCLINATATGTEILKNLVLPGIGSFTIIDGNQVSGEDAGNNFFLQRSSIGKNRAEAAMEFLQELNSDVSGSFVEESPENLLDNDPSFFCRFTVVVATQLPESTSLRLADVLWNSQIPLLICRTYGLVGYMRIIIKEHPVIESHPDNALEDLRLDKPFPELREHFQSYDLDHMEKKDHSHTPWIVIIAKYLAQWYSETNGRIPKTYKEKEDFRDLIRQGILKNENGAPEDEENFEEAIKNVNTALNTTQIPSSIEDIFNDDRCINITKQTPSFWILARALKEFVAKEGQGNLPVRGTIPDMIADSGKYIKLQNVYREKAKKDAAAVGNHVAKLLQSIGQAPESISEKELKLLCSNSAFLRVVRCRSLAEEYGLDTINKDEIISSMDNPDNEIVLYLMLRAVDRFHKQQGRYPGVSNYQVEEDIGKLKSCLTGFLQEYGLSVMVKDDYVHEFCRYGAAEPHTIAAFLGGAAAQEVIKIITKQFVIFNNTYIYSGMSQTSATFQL
DDE Tn6 FP ctr: counter-screen hit for Tn6 peptide-fibrin DD(E) binding disruption; shares compounds with Tn6 DDE FP; TRITC-Tn6 fluorescence polarization displacement; 0% = median of compound wells, not DMSO; inhibition, % at 8.3 µM; 680 compounds, 2% hits; AID 720621;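 active = inhibition above the mean of test compounds lying between the control limits plus 3 SD of those, cut at about 14% in these data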;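 note: 0% = median of compound wells and 100% = wells with Aha-Tn7 blocking peptide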
DDE Tn6 confirm: inhibitors of Tn6 peptide binding to fibrin DD(E), confirmation, biochemical, fluorescence polarization, human fibrin, Tn6 probe. shares compounds with Tn6 DDE FP. 680 compounds, 10% hits. FP displacement of TRITC-Tn6 peptide from DD(E); 0% = per-plate median of test wells. inhibition, % at 8.3 µM;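 active = inhibition above the mean of compounds lying within the control limits plus 3 SD, cut at about 16% in these data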;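 note: 100% = high control wells holding a competing inhibitor peptide at 10 µM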
An asterisk follows results filed as active.

Results for CO/N=C(\CCC(=O)O)c1cccs1 ?
PKA-R1A act: -17; DDE Tn7 FP inh: 6; Tn6 DDE FP: 16*; PKA-R2B activ: 3; Neddylation inh: -2; DDE Tn6 FP ctr: 0; DDE Tn6 confirm: -4

What do the screens show for `Cc1ccc(S(=O)(=O)N2CCCC2C(=O)N2CCc3ccccc3C2)cc1` (stereo unspecified)?
DDE Tn7 FP inh: -6; Tn6 DDE FP: 13

What do the screens show for `COc1ccc(CC(=O)NCc2ccc3c(c2)cc(C)n3C)cc1OC`?
PKA-R1A act: -9; DDE Tn7 FP inh: 6; Tn6 DDE FP: 0; PKA-R2B activ: 4; Neddylation inh: -197

Results for CC(=O)NC1CCCCN(C)C1=O (stereo unspecified) ?
DDE Tn7 FP inh: 6; Tn6 DDE FP: 1

Results for C=CCCC(=O)N1CCC(C(=O)NCC2COc3ccccc3O2)CC1 (stereo unspecified) ?
DDE Tn7 FP inh: 1; Tn6 DDE FP: -5

Results for CCCCNC(=O)C1CCN(S(=O)(=O)c2ccc3c(c2)CC(C)N3C(=O)C2CC2)CC1 (stereo unspecified) ?
PKA-R1A act: 1; DDE Tn7 FP inh: -5; Tn6 DDE FP: 103*; PKA-R2B activ: 13; Neddylation inh: -11; DDE Tn6 FP ctr: 1; DDE Tn6 confirm: 2

Results for O=C(Nc1ccc(Oc2ccccc2)nc1)C1CCN(Cc2ccccc2)CC1 ?
PKA-R1A act: 4; DDE Tn7 FP inh: -3; Tn6 DDE FP: 1; PKA-R2B activ: 7; Neddylation inh: 11

Results for COc1cc(/C=C\C(=O)NCc2ccc3c(c2)cc(C)n3C)cc(OC)c1OC ?
PKA-R1A act: -11; DDE Tn7 FP inh: -8; Tn6 DDE FP: 22*; PKA-R2B activ: -8; Neddylation inh: -152; DDE Tn6 FP ctr: 10; DDE Tn6 confirm: 5

What do the screens show for `COc1ccc(C(=O)NCc2ccc3c(c2)cc(C)n3C)cc1`?
PKA-R1A act: -7; DDE Tn7 FP inh: -2; Tn6 DDE FP: 19*; PKA-R2B activ: 9; Neddylation inh: -342; DDE Tn6 FP ctr: 6; DDE Tn6 confirm: -1

What do the screens show for `COCCn1c(C)cc(C2=NNC(=Nc3ccccc3)SC2)c1C`?
PKA-R1A act: -12; DDE Tn7 FP inh: -1; Tn6 DDE FP: 17*; PKA-R2B activ: 4; Neddylation inh: -5; DDE Tn6 FP ctr: 6; DDE Tn6 confirm: -7

What do the screens show for `COCC(=O)NCc1ccc2c(c1)cc(C)n2C`?
PKA-R1A act: 1; DDE Tn7 FP inh: 3; Tn6 DDE FP: 21*; PKA-R2B activ: -2; Neddylation inh: -33; DDE Tn6 FP ctr: 1; DDE Tn6 confirm: 0

What do the screens show for `COc1cccc(C(=O)OCC(=O)NC2CCCc3ccccc32)c1O` (stereo unspecified)?
PKA-R1A act: -3; DDE Tn7 FP inh: -8; Tn6 DDE FP: -1; PKA-R2B activ: -1; Neddylation inh: 15

Results for O=C(Nc1ccc2[nH]ccc2c1)c1cc(-c2ccc(Cl)cc2)nc2ccccc12 ?
DDE Tn7 FP inh: -1; Tn6 DDE FP: 0

How did NC(=O)c1c(N)[nH]c(C(=O)c2ccccc2)c1-c1ccccc1Cl do in these assays?
DDE Tn7 FP inh: 0; Tn6 DDE FP: -2

How did C=CCN1C(=O)C(Cc2ccc(OCC)cc2)S/C1=N\N=C\c1cccs1 (stereo unspecified) do in these assays?
PKA-R1A act: -9; DDE Tn7 FP inh: 3; Tn6 DDE FP: -6; PKA-R2B activ: -1; Neddylation inh: 1

How did NS(=O)(=O)c1ccc(CCNC(=O)c2ccc(S(=O)(=O)N3CCCCC3)cc2)cc1 do in these assays?
PKA-R1A act: 7; DDE Tn7 FP inh: 0; Tn6 DDE FP: 3; PKA-R2B activ: -13; Neddylation inh: 3

How did O=C(COc1ccccc1)Nc1cccc(-c2nc3cc4ccccc4cc3[nH]2)c1 do in these assays?
PKA-R1A act: -11; DDE Tn7 FP inh: 3; Tn6 DDE FP: 87*; PKA-R2B activ: -12; DDE Tn6 FP ctr: 7; DDE Tn6 confirm: 25*

What do the screens show for `O=c1c2cccnc2[nH]c(=S)n1CCCN1CCN(c2ccccc2F)CC1`?
PKA-R1A act: 2; DDE Tn7 FP inh: 7; Tn6 DDE FP: 17*; PKA-R2B activ: 0; Neddylation inh: -6; DDE Tn6 FP ctr: 1; DDE Tn6 confirm: -1

What do the screens show for `O=S(=O)(Nc1nc2ccccc2nc1NCC1CCCO1)c1cccs1` (stereo unspecified)?
PKA-R1A act: 6; DDE Tn7 FP inh: -1; Tn6 DDE FP: 1; PKA-R2B activ: 0; Neddylation inh: 13

Results for O=C(O)c1cn(-c2ccc(N3CCCC3)c(F)c2)c2c(F)c(F)c(F)cc2c1=O ?
PKA-R1A act: 3; DDE Tn7 FP inh: 1; Tn6 DDE FP: 18*; PKA-R2B activ: 4; Neddylation inh: 27; DDE Tn6 FP ctr: -2; DDE Tn6 confirm: -4

What do the screens show for `C#CCN1C(=O)[C@]2(OCCC=C[C@H]2C)c2cc(OC)ccc21`?
DDE Tn7 FP inh: 4; Tn6 DDE FP: -2

How did CNc1ccc2c3c(cccc13)C(=O)N(C)C2=O do in these assays?
PKA-R1A act: 3; DDE Tn7 FP inh: -6; Tn6 DDE FP: 47*; PKA-R2B activ: -1; Neddylation inh: inactive; DDE Tn6 FP ctr: 53*; DDE Tn6 confirm: 43*

How did O=C1NC[C@@H](c2ccccc2)OC(=O)[C@@H](Cc2ccc(F)cc2)CC/C=C/C[C@@H]1CC(=O)N(CCO)Cc1ccccc1 do in these assays?
PKA-R1A act: -2; DDE Tn7 FP inh: 8; Tn6 DDE FP: 16*; PKA-R2B activ: -3; Neddylation inh: -18; DDE Tn6 FP ctr: 7; DDE Tn6 confirm: 0

What do the screens show for `COc1ccccc1C(C)NCC(=O)NC(=O)NCc1ccco1` (stereo unspecified)?
PKA-R1A act: -4; DDE Tn7 FP inh: 4; Tn6 DDE FP: 57*; PKA-R2B activ: -8; Neddylation inh: 12; DDE Tn6 FP ctr: -5; DDE Tn6 confirm: -8
